rRNA inh HTS: reduced GFP signal of wild-type E. coli, primary screen, bacterial rRNA inhibitor project, GFP/RFP fluorescence, OD600, single point; E. coli WT GFP vs humanized-ribosome RFP mutants, 24 h; stronger effect = lower value; DMSO median 0, no signal -100; GFP signal change (wild-type ribosome), % (concentration not given with the values); 1.6% of 350,000 active; AID 720706, 2013;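 active = significant combined selectivity score with lowered wild-type GFP, culture density cut under 30%, mutant RFP and density less affected; inactive = any of these conditions unmet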
ERAP1 HTS inh: human ERAP1 aminopeptidase inhibitors, primary screen, biochemical, single point, plate reader | inhibition, % at 10.7 µM | Endoplasmic reticulum aminopeptidase 1 (Homo sapiens), Q9NZ08 | 0.15% of 340,000 active | AID 652197, 2013 | recombinant ERAP1, Leu-AMC fluorescence, 60 min;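 active = mean replicate inhibition of at least 30%, or all replicates individually reaching that 30% level; inactive = mean below 30% and not every replicate reaching it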;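 also: 0% = neutral control wells and 100% = L-leucinethiol positive control wells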
S100A4 inh HTS: inhibitors of S100A4-myosin IIA peptide binding, primary screen, biochemical, fluorescence polarization, TAMRA-MyoIIA peptide; inhibition, % at 10.7 µM; 0.14% of 360,000 active; AID 652163, 2013;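 active = mean inhibition of at least 70% across replicates, with every replicate also reaching that level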
Target sequence (P26447 whole entry, looked up): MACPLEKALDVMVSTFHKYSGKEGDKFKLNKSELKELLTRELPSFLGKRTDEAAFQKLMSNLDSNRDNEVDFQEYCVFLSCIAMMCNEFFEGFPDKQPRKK
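Test system – S100A4 monomer (human) · Compound – single-point compound testing · Schedule – 5 min incubation before reading · Probe or stimulus – TAMRA-labelled myosin IIA heavy-chain peptide probe, 5 nM · Benchmarks – neutral control DMSO, positive control TFP · Medium – Calcium-containing HEPES buffer, pH 7.2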
SIRT5 inh: SIRT5 desuccinylase inhibitors, primary screen, biochemical, fluorescence imaging, single point, set 5; NAD-dependent protein deacylase sirtuin-5, mitochondrial (Homo sapiens), Q9NXA8; Purified SirT5, succinyl-peptide AMC, trypsin-coupled fluorescence; inhibition, % at 15 µM; 1.1% of 330,000 active; AID 652115, 2013; in the data active = inhibition above about 15%
E-selectin induc: E-selectin induction in HUVECs, primary screen, imaging, HUVEC, immunofluorescence imaging, single point; P16581; normalized: neutral wells 0, TNF-alpha wells 100; activation, % at 7.58 µM; 0.37% of 260,000 active;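 active = mean E-selectin-positive cell signal at least 10% of the positive control, reached in at least 60% of replicates, without over 20% cell loss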
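Test system: HUVEC; input: 3,000 HUVEC/well; measured by: immunofluorescence imaging; read-out: % PE-positive cells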
MLL AF4-AF9 inh: inhibitors of AF4 peptide binding to AF9, primary screen, biochemical, AlphaScreen, biotin-AF4 peptide, FLAG-AF9, single point; Protein AF-9 (Homo sapiens), P42568; 0.47% of 350,000 active; AID 651704, 2012; inhibition, % at 10 µM;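 active = every replicate reaching a set inhibition limit, whatever the replicate mean, cut at about 25% in these data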;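 also: 0% = plate neutral control median and 100% = total signal loss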
Target sequence (P42568 whole entry, looked up): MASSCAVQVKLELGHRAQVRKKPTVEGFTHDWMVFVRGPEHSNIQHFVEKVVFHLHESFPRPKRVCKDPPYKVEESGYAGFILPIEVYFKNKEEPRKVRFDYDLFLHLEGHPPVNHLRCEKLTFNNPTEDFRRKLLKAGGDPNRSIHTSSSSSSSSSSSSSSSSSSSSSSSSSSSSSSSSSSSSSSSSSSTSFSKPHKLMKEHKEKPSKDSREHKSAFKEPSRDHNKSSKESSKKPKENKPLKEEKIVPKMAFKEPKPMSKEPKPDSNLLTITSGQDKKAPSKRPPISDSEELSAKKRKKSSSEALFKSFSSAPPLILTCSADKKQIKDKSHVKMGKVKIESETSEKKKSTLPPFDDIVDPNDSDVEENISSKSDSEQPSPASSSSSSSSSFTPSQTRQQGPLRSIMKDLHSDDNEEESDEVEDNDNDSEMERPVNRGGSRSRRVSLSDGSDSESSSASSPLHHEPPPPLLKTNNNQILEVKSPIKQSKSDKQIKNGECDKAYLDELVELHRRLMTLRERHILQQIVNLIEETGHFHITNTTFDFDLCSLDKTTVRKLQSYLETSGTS
The depositor's hits bear a star; u = inconclusive; x = no result shown; ! = not active in a repeat. Shown are actives, neighbours in structure and some others; about 3.4% of the full set was active somewhere.

SMILES	rRNA inh HTS	ERAP1 HTS inh	S100A4 inh HTS	SIRT5 inh	E-selectin induc	MLL AF4-AF9 inh
COc1cccc(NC(=O)N(C)C[C@@H]2Oc3ncc(C#Cc4ccncc4)cc3C(=O)N([C@H](C)CO)C[C@@H]2C)c1	-4.5	1.0	-4.6	-8.8	0.1	-3.6
CC(=O)NC(c1cc(Cl)c2cccnc2c1O)C(C)C (centres undefined)	-21.7	-3.0	-3.2	x	0.4	11.0
COc1ccccc1C#Cc1ccc([C@H]2[C@H](CO)N3CCCCN(C(=O)C4CCCC4)C[C@@H]23)cc1	x	0.5	-5.2	16.9*	x	4.3
C[C@@H]1CN([C@H](C)CO)C(=O)c2cc(NC(=O)NC3CCCCC3)ccc2O[C@H]1CN(C)Cc1ccc2c(c1)OCO2	-7.0	0.0	4.1	x	-1.1	3.4
Cc1csc(-c2nc3ccccc3n2C(C)c2nc3ccccc3[nH]2)c1 (centres undefined)	-30.4*	x	-2.7	-2.6	0.0	1.3
COc1ccccc1NC(=O)C1CCCN(c2ncnc3c2nc2n3CCCCC2)C1 (centres undefined)	-33.3*	0.8	-1.6	0.9	x	0.5
Cc1cc(C)nc(SCC(=O)Nc2ccc3c(c2)OCO3)n1	0.8	1.6	0.5	-3.3	-0.4	0.7
CC(=O)c1cnc2nc(SCc3ccc(Cl)cc3)nn2c1C	-35.5	x	1.0	5.6	0.3	-1.7
C[C@@H](NC(=O)[C@H]1[C@H](CO)[C@H]2Cn3c(ccc(-c4cccnc4)c3=O)[C@@H]1N2C)c1ccccc1	2.5	0.1	-34.3	-7.0	0.6	0.7
COc1ccc(CN(C)C[C@@H]2Oc3ccc(NS(=O)(=O)c4ccccc4)cc3CC(=O)N([C@H](C)CO)C[C@H]2C)cc1	-3.1	-6.0	134.5*	4.7	-0.5	0.4
O=C1/C(=C/c2cccs2)CCC/C1=C\c1cccs1	-15.0	2.6	-0.8	0.2	-0.4	0.2
O=C(C[C@@H]1C=C[C@@H](NC(=O)Nc2ccccc2)[C@@H](CO)O1)NCc1cccc(F)c1	x	-5.0	2.9	-3.0	-0.4	-12.7
O=C(NCC[C@@H]1CC[C@H](NC(=O)Nc2cc(F)ccc2F)[C@@H](CO)O1)Nc1ccc(F)cc1	-2.2	-2.9	-9.1	-5.1	0.0	14.1
COc1ccc(S(=O)(=O)Nc2ccc3c(c2)C(=O)N([C@H](C)CO)C[C@@H](C)[C@@H](CN(C)Cc2ccc(Oc4ccccc4)cc2)O3)cc1	4.9	-1.1	-7.9	29.8*	-0.2	1.4
COC(=O)[C@H](Cc1c[nH]c2ccccc12)NCc1cccc(B(O)O)c1	-23.9*	x	2.8	26.2*	6.5	1.7
O=C(O)c1cccc2c1-c1ccccc1/C2=N\Nc1ccccc1	-39.5*	-20.2	-3.1	2.9	0.2	2.5
CC(C)(CC(=O)O)CC(=O)NCc1c(Cl)cccc1Sc1ccc(Cl)cc1	-40.3*	-4.3	12.2	4.7	x	-1.1
COc1cccc(OC)c1OCCCCc1c(C)n[nH]c1C	-23.9*	-1.4	6.3	3.3	1.7	2.7
CC(C)(C)[S@](=O)N1Cc2cc(C(=O)N[C@@H]3CCN(Cc4ccccc4)C3)nc(-c3cccc(-c4cccnc4)c3)c2[C@@H]1CCO	-0.4	-2.3	-7.9	-0.1	0.1	3.1
CCCC(=O)N1CC2(C1)CN(C(C)=O)[C@H](CO)c1c2c2ccc(OC)cc2n1C	2.7	0.5	2.6	-3.5	17.8	-3.5
COc1ccc(/C=C2\SC(=S)N(C(C(=O)O)c3ccccc3)C2=O)c(OC)c1 (centres undefined)	-47.4	-18.1	1.2	12.2	x	-4.9
O=C(O)c1cc(N/N=C/C(Cl)=C/c2ccccc2)ccc1Cl	-24.3	-4.3	-13.5	-2.0	0.2	3.5
CC(C)CC#Cc1ccc2c(c1)O[C@H](CN(C)C(=O)NC1CCCC1)[C@@H](C)CN([C@@H](C)CO)S2(=O)=O	-6.2	-1.7	-3.6	19.1*	-0.2	0.4
COc1ccc(NC(=O)N(CCCN2CCOCC2)Cc2cccnc2)c(OC)c1	-3.3	x	-0.9	x	x	-0.6
CC(=O)OCC(=O)[C@@]1(O)CC[C@H]2[C@@H]3C[C@H](C)C4=CC(=O)C=C[C@]4(C)[C@H]3[C@@H](O)C[C@@]21C	-1.7	2.1	-1.3	-0.4	0.9	-4.0
SMILES	rRNA inh HTS	ERAP1 HTS inh	S100A4 inh HTS	SIRT5 inh	E-selectin induc	MLL AF4-AF9 inh
COC(=O)c1cc(NC(=O)c2cc(-c3ccccc3Cl)oc2C(F)(F)F)ccc1N1CCOCC1	-32.2*	4.1	-1.1	-0.4	3.8	x
CCN(CC)Cc1c(O)c(Cl)cc2c(C)cc(=O)oc12	18.6	66.0*	15.6	x	x	0.2
O=C(O)c1[nH]c2ccc(Br)cc2c1CCN1C(=O)c2cccc([N+](=O)[O-])c2C1=O	-28.2*	x	-4.1	2.9	-0.1	-12.8
O=C(C[C@H]1CC[C@@H]2[C@H](COC[C@H](O)CN2Cc2cccc(F)c2)O1)NCc1cccc(F)c1	-8.6	-0.7	2.9	20.3*!	-0.1	0.2
CCN1CCN(CCC(=O)Nc2ccccc2OC)CC1	7.0	2.3	-1.5	-3.3	x	-48.6
CC(C)c1ccc(-c2csc3ncnc(N4CCN(C)CC4)c23)cc1	-27.7*	1.0	-4.2	-0.7	x	0.9
CNC(=O)C[C@@H]1CC[C@@H]2[C@H](COc3ccc(NC(=O)c4cc(F)cc(F)c4)cc3C(=O)N2C)O1	-0.7	-3.3	-14.8	16.4*	u	-0.3
CC(=O)Nc1ccc(C=NNc2nnc(NN=Cc3ccc(NC(C)=O)cc3)c3ccccc23)cc1	-16.3*	2.6	72.0*	0.0	4.5	0.1
C[C@@H]1CN([C@@H](C)CO)C(=O)c2cc(NS(=O)(=O)c3cn(C)cn3)ccc2O[C@@H](C)CCCCO[C@H]1CN(C)C(=O)CCC(F)(F)F	1.6	-0.1	-47.6	-0.6	-0.1	1.3
CC(C)NC(=O)N(C)C[C@@H]1Oc2c(NC(=O)c3ccc(-c4nccs4)cc3)cccc2C(=O)N([C@@H](C)CO)C[C@@H]1C	-3.9	-1.9	0.5	3.4	80.8*	-17.0
O=C(O)c1ccccc1/C=N/NC(=O)c1cc(-c2ccco2)nc2ccccc12	12.1	2.1	0.8	18.7*	x	-2.5
COc1ccc(-c2[nH]ncc2CN2CCCC(C(=O)c3ccc(OC)cc3OC)C2)cc1 (centres undefined)	7.3	-1.2	-6.2	-0.4	0.0	5.6
COc1ccc(Nc2ccccc2N)cc1	x	4.7	-24.4	-0.9	37.4*	40.0*

High-throughput results: PubChem, Broad Institute
